Measurements gathered from unrelated publications.
Protocols differ between the studies behind these lines.
Target: Mitogen-activated protein kinase kinase kinase 15 (MAP3K15, Homo sapiens, UniProt Q6ZN16)
Sequence (Q6ZN16 1-1313, as in one of the studies): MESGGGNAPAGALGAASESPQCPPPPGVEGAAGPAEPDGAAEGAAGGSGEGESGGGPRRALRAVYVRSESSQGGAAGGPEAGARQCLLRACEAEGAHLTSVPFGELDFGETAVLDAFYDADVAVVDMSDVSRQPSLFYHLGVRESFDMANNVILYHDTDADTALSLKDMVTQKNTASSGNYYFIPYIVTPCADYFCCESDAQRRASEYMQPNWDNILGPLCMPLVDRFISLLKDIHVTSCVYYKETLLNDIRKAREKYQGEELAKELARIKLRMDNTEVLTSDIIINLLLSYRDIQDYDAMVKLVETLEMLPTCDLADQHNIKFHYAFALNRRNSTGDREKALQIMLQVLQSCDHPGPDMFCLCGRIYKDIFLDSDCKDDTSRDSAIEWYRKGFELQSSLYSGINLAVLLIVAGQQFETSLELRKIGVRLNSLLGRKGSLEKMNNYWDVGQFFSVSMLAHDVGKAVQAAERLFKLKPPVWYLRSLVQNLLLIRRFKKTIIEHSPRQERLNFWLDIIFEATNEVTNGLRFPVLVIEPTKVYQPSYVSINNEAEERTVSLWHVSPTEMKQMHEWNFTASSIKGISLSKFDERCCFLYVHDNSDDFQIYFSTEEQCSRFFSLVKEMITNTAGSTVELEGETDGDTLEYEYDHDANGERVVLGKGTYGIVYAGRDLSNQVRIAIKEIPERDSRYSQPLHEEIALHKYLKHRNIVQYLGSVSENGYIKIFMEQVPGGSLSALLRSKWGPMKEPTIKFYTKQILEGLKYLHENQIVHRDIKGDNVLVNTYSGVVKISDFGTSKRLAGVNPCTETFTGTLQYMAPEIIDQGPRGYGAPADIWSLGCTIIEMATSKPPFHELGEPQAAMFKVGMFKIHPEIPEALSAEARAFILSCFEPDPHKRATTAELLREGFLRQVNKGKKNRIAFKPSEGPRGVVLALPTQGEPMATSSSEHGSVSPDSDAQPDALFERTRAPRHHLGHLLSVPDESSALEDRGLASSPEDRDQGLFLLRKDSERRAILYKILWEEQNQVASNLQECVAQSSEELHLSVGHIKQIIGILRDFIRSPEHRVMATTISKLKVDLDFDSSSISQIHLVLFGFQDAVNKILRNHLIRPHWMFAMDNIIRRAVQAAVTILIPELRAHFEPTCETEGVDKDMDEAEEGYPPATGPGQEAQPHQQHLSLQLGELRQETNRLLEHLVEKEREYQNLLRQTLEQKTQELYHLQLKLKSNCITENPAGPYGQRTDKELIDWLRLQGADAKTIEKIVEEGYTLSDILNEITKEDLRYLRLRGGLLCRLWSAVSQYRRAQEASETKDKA

CN(C)c1nccc(-c2cnc3ncccn23)n1 — remaining binding (binding; 1 µM): 100%
Cc1nccc(COC(=O)N2C[C@@H]3[C@@H](CNC(=O)c4ccc5[nH]nnc5c4)[C@@H]3C2)n1 — remaining binding (cell-free assay; competition with immobilised ligand; 1 µM): 95%
C[C@@H](c1ccc(-n2cnc3c(N)ncnc32)cc1)N1CCc2nn(C)c(Cc3ccccc3)c2C1=O — remaining binding (binding; competition with immobilised ligand; 0.1 µM): 60%
F[C@@H]1CCN(c2nccc(-c3cnn4ncccc34)n2)C1 — remaining binding (binding; 1 µM): 100%
COc1cnc(Nc2cccc(S(N)(=O)=O)c2)nc1N1CCN(c2ccccc2)CC1 — remaining binding (binding; competition with immobilised ligand; 1 µM): 78%
N[C@@H]1CCN(c2nccc(-c3cnn4ncccc34)n2)C1 — remaining binding (binding; 1 µM): 92%
O=C(O)c1cc(-c2ccc(C3CCNCC3)cc2)c2ccc(-c3ccc(C(F)(F)F)cc3)cc2c1 — remaining binding (cell-free assay; competition with immobilised ligand; 1 µM): 99%
O=C(NCC1CCOCC1)c1n[nH]cc1NC(=O)c1c(F)cccc1F — remaining binding (binding; competition with immobilised ligand; 1 µM): 72%
c1cnn2ncc(-c3ccnc(N4CCC45COC5)n3)c2c1 — remaining binding (binding; 1 µM): 68%
CCCCN(CCCC)C(=O)CN1C[C@@H](c2cc(OC)c3c(c2)OCO3)[C@H](C(=O)O)[C@H]1CC(C)(C)CCC — remaining binding (cell-free assay; competition with immobilised ligand; 1 µM): 99%
CN(CCCC(F)(F)F)c1nccc(-c2cnn3ncccc23)n1 — remaining binding (binding; 1 µM): 100%
O=c1nc(-c2ccccn2)sc2ccccc12 — remaining binding (binding; competition with immobilised ligand; 1 µM): 100%
O=C(c1ccc(Nc2ncc(Cl)c(-c3ccc(Cl)s3)n2)cc1)N1CCC(N2CCCC2)CC1 — remaining binding (binding; competition with immobilised ligand; 1 µM): 52%
Nc1ncc2c(n1)-c1c([nH]c3ccc(C#CC4CC4)cc13)CCCC2 — remaining binding (binding; competition with immobilised ligand; 1 µM): 73%
CCN1CCN(Cc2ccc(C(=O)Nc3ccc(C)c(Oc4ccc5c(c4)CC(=O)N5)c3)cc2C(F)(F)F)CC1 — remaining binding (binding; competition with immobilised ligand; 1 µM): 100%
Cn1cc(Cl)c2c(Oc3c(F)cc(Nc4cc(Cl)nc(N)n4)cc3F)ccnc21 — remaining binding (cell-free assay; competition with immobilised ligand; 0.1 µM): 84%
O=C(c1ccc(Nc2nccc(-c3cc4ccccc4s3)n2)cc1)N1CCC(N2CCCC2)CC1 — remaining binding (binding; competition with immobilised ligand; 1 µM): 96%
COc1ccnn2ncc(-c3ccnc(N(C)C)n3)c12 — remaining binding (binding; 1 µM): 100%
CN(C)C(=O)Cn1cc(-c2nc([C@@](C)(c3ccc(-c4cnc(N)nc4)cc3)C3CC3)no2)cn1 — remaining binding (cell-free assay; competition with immobilised ligand; 1 µM): 99%
O=C(c1ccc(Nc2ncc(Cl)c(-c3cc4ccccc4s3)n2)cc1)N1CCC(N2CCCC2)CC1 — remaining binding (binding; competition with immobilised ligand; 1 µM): 55%
c1cncc(-c2cccc(Nc3nccc(NC4CCCCC4)n3)c2)c1 — remaining binding (binding; competition with immobilised ligand; 10 µM): 77%
